Assay results from ChEMBL document CHEMBL1126841, “Synthesis and structure-activity relationships of 1-acyl-4-((2-methyl-3-pyridyl)cyanomethyl)piperazines as PAF antagonists” (J Med Chem, 1993).

What was measured:
Assay type in all cases: functional
[1] = test system: Rattus norvegicus; test: Tested for dose required to inhibit endotoxin-induced mortality by 50 % when administered perorally in endotoxin-induced mortality (EIM) rats; conditions: po, read-out: ID50 (the source's name)
How it was run: (§1)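 Groups of 10 male Sprague-Dawley rats (150-175 g) were dosed iv (saline vehicle) 5 min or po (1% Tween 80 vehicle) 30 min before tail-vein injection of E. coli 0127:B8 endotoxin, 5 mg/kg. Mortality was scored at 7 days versus vehicle controls. ID50 was obtained by linear regression of a single curve of at least four points.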

[2] = test system: Mus musculus; test: Tested for dose required to inhibit antigen-induced mortality by 50 % when administered perorally in active anaphylactic shock (AAS) mice; conditions: po, read-out: ID50 (the source's name)
How it was run: (§2)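 Male Swiss mice (30 g, groups of 10) were sensitized by ip injection of 1 mL saline containing 1 mg bovine serum albumin, then challenged with BSA. Compound was given iv 5 min or po 30 min before challenge. Survival was recorded 60 min after BSA. ID50 (dose inhibiting mortality by 50%) was obtained by linear regression of a single curve of at least four points.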

[3] = test system: Mus musculus; test: Tested for dose required to inhibit antigen-induced mortality by 50 % when administered intravenously in active anaphylactic shock (AAS) mice; conditions: iv, read-out: ID50 (the source's name); how it was run: as §2
[4] = test system: Rattus norvegicus; test: Tested for dose required to inhibit endotoxin-induced mortality by 50 % when administered intravenously in endotoxin-induced mortality (EIM) rats; conditions: iv, read-out: ID50 (the source's name); how it was run: as §1
[5] = test system: Mus musculus; test: Tested for dose required to inhibit endotoxin-induced mortality by 50 % when administered perorally in endotoxin-induced mortality (EIM) mice; conditions: po, read-out: ID50 (the source's name)
How it was run: as §1, with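 “male Swiss mice (22-26” for “male Sprague-Dawley rats (150-175”, “coli 0111:B4” for “coli 0127:B8”, “endotoxin, 20” for “endotoxin, 5”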

[6] = test system: Mus musculus; test: Tested for dose required to inhibit endotoxin-induced mortality by 50 % when administered intravenously in endotoxin-induced mortality (EIM) mice; conditions: iv, read-out: ID50 (the source's name)
How it was run: as §1, with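 “male Swiss mice (22-26” for “male Sprague-Dawley rats (150-175”, “coli 0111:B4” for “coli 0127:B8”, “endotoxin, 20” for “endotoxin, 5”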

[7] = test system: Rattus norvegicus; test: Tested for dose required to inhibit endotoxin-induced mortality by 50 % when administered intravenously in endotoxin-induced mortality (EIM) in rats; conditions: iv, read-out: ID50 (the source's name); how it was run: as §1
[8] = molecular target: Platelet-activating factor receptor (Rattus norvegicus) (UniProt P46002); test: Intravenous dose required to reduce the arterial blood pressure caused by PAF by 50% in rats
Platelet-activating factor receptor (Rattus norvegicus), sequence (P46002 whole entry): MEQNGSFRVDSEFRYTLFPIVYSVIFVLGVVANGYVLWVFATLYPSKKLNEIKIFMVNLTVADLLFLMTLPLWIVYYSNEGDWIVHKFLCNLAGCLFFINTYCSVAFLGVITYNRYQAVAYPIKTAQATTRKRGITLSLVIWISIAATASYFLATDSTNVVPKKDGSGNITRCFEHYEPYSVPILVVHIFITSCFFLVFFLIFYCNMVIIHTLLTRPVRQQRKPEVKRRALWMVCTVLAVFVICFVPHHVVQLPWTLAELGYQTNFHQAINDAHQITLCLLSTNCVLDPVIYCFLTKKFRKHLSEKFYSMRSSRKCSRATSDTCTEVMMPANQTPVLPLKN
How it was run: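 Male Sprague-Dawley rats (180-220 g) under pentobarbital anesthesia (50 mg/kg ip); carotid blood pressure recorded. Compound in saline given iv (femoral vein) 3 min before PAF 0.5 µg/kg iv; controls got vehicle. % inhibition of hypotension vs controls. ID50 from linear regression of one curve, ≥4 doses, each the mean of ≥2 independent experiments.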

[9] = test system: Mus musculus; test: Tested for dose required to inhibit antigen-induced mortality by 50 % when administered intravenously in active anaphylactic shock (AAS) mice.; conditions: iv, read-out: ID50 (the source's name); how it was run: as §2
[10] = molecular target: Platelet-activating factor receptor (Mus musculus) (UniProt Q62035); test: Dose required to inhibit PAF-induced mortality by 50% in mice; conditions: Mus sp.
Platelet-activating factor receptor (Mus musculus), sequence (Q62035 whole entry): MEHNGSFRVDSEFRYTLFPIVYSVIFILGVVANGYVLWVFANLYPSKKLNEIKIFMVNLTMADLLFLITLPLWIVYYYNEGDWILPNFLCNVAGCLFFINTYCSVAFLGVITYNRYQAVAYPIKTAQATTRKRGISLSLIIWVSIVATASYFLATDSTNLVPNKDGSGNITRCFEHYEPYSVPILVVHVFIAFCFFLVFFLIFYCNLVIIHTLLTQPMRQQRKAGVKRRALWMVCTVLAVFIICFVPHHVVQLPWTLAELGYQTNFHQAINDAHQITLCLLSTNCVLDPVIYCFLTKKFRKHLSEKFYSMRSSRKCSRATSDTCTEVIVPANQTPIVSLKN
How it was run: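 Male Swiss mice (22-26 g), groups of 10; test compound given po (20 mL/kg), controls 1% Tween 80. 60 min later, C18-PAF 100 µg/kg plus propanolol 1 mg/kg injected into a lateral tail vein. Mortality scored 2 h after PAF; % inhibition vs controls. ID50 from linear regression of one curve, ≥4 points. Initial dose 3 mg/kg; further doses only if >50% inhibition.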

[11] = test system: Rattus norvegicus; test: Tested for dose required to inhibit endotoxin-induced mortality by 50 % when administered perorally in endotoxin-induced mortality (EIM) in rats; conditions: po, read-out: ID50 (the source's name); how it was run: as §1
[12] = test system: Mus musculus; test: Tested for dose required to inhibit antigen-induced mortality by 50 % when administered perorally in active anaphylactic shock (AAS) mice.; conditions: po, read-out: ID50 (the source's name); how it was run: as §2
[13] = species on record: Oryctolagus cuniculus; test: In vitro inhibition of PAF-induced platelet aggregation in male rabbits
How it was run: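 Platelet-rich plasma from blood spun 250 g, 10 min, 4 °C, diluted with platelet-poor plasma (3000 g, 10 min) to 3.5 × 10^5 platelets/mm3. Aggregation induced with C18-PAF 1.5 × 10^-8 M and read on a dual-channel aggregometer. IC50 as 50% inhibition of maximal aggregation, by linear regression of one curve, ≥4 points, each the mean of 1-3 independent experiments.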

| SMILES | ED50 [1] [mg/kg] | ED50 [2] [mg/kg] | ED50 [3] [mg/kg] | ED50 [4] [mg/kg] | ED50 [5] [mg/kg] | ED50 [6] [mg/kg] | ED50 [7] [mg/kg] | ID50 [8] [mg/kg] | ED50 [9] [mg/kg] | ID50 [10] [mg/kg] | ED50 [11] [mg/kg] | ED50 [12] [mg/kg] | IC50 [13] [nM] |
| --- | --- | --- | --- | --- | --- | --- | --- | --- | --- | --- | --- | --- | --- |
| Cc1nnc2n1-c1sc(CCC(=O)N3CCOCC3)cc1C(c1ccccc1Cl)=NC2 [APAFANT] | 1.4 | 0.8 | 1.7 | 0.47 | 13.2 | 1.7 |  |  |  |  |  |  |  |
| Cc1ncccc1C(C#N)N1CCN(C(=O)CNC(c2ccccc2)c2ccccc2)CC1 (stereo not given) |  |  |  |  | 9 | 1.4 | 0.28 | 0.021 | 0.51 | 0.3 | 1.4 | 2.7 |  |
| Cc1ncccc1C(C#N)N1CCN(C(=O)CC(c2ccccc2)N2C(=O)CCC2=O)CC1 (stereo not given) |  |  |  |  |  |  |  | 0.042 |  | 0.71 |  |  | 69 |
| COC(=O)NC(CC(=O)N1CCN(C(C#N)c2cccnc2C)CC1)c1ccccc1 (stereo not given) | 1 | 2.7 | 0.19 | 0.11 | 7.5 | 1.7 |  | 0.015 |  | 0.044 |  |  |  |
